Laboratory results as given in ChEMBL document CHEMBL1152964, “Bicyclic cyanothiazolidines as novel dipeptidyl peptidase 4 inhibitors” (Bioorg Med Chem Lett, 2009).

Experiments:
[1] = biological target: T1, Prolyl endopeptidase FAP (Homo sapiens, UniProt Q12884); assay: Inhibition of human recombinant FAP expressed in Sf9 cells by fluorescence assay
T1 sequence (Q12884 whole entry): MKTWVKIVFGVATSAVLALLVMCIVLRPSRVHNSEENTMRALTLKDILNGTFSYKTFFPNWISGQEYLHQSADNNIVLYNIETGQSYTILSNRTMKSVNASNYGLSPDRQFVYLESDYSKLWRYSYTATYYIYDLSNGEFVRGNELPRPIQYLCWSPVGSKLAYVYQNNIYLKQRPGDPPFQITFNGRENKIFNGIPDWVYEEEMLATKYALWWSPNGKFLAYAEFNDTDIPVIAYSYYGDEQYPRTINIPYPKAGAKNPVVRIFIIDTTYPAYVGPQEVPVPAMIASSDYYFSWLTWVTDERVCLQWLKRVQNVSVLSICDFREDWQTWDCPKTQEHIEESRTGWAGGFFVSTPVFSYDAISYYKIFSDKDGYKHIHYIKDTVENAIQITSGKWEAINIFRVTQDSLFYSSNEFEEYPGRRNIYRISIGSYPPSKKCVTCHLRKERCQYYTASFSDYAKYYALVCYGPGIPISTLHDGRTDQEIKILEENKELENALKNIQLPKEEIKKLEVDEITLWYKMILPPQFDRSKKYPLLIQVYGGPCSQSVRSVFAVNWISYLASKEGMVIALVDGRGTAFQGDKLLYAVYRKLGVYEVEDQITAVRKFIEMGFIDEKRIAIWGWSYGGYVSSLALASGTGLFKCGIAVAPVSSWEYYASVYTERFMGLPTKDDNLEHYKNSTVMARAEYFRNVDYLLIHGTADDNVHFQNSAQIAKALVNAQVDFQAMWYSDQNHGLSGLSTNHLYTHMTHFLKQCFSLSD
Method in brief: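 Recombinant human FAP, His-tagged, expressed in infected insect cells grown 48 h and purified by His-tag column. Enzyme preincubated with inhibitor (0.5 nM to 50 µM; dissolved in DMSO or 50 mM glycine pH 3.0) 10 min at 27 °C in 25 mM Tris pH 8. Ala-Pro AMC substrate was then added and AMC release read at ex 360/em 460 nm. IC50 was fitted by nonlinear regression.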

[2] = biological target: Dipeptidyl peptidase 4 (Homo sapiens, UniProt P27487); assay: Inhibition of human recombinant DPP4 by fluorescence assay
Sequence of Dipeptidyl peptidase 4 (P27487 whole entry): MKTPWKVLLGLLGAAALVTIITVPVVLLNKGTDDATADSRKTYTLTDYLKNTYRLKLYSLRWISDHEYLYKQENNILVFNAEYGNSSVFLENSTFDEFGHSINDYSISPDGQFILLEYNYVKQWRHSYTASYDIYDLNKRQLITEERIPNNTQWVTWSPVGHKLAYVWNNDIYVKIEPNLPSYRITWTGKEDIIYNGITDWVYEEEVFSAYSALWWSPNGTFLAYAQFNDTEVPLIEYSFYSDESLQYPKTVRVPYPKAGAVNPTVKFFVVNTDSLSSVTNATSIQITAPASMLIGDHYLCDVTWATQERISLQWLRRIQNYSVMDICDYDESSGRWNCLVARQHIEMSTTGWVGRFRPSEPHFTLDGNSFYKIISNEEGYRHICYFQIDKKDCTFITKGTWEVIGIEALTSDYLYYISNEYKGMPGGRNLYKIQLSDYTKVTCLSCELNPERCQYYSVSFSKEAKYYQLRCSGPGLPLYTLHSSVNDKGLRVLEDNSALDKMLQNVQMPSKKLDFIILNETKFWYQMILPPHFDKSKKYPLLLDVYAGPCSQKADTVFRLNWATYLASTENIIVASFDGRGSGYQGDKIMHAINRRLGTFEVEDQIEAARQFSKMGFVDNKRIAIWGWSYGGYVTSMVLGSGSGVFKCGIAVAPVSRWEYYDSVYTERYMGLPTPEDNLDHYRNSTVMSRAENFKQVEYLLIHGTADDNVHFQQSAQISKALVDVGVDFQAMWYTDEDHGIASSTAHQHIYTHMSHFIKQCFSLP

N#C[C@@H]1CS[C@H]2C[C@](N)(CCc3ccccc3)C(=O)N12
IC50 [1]: > 10 µM

N#C[C@@H]1CS[C@H]2C[C@](N)(Cc3ccccc3)C(=O)N12
IC50 [1]: > 10 µM

CC(C)[C@@]1(N)C[C@@H]2SC[C@@H](C#N)N2C1=O
IC50 [1]: > 10 µM

N#C[C@@H]1CS[C@H]2C[C@@H](NCCc3ccccc3)C(=O)N12
IC50 [2]: > 16 µM

N#C[C@@H]1CS[C@H]2CC[C@@H](N)C(=O)N12
IC50 [2]: > 1.6 µM

N#C[C@@H]1CS[C@H]2C[C@](N)(c3ccccc3)C(=O)N12
IC50 [1]: > 10 µM

CC[C@@]1(N)C[C@@H]2SC[C@@H](C#N)N2C1=O
IC50 [1]: > 10 µM

N#C[C@@H]1CS[C@H]2C[C@@H](NC3CCCC3)C(=O)N12
IC50 [2]: > 16 µM

CC[C@H](C)[C@@]1(N)C[C@@H]2SC[C@@H](C#N)N2C1=O
IC50 [1]: > 10 µM

N#C[C@@H]1CS[C@H]2C[C@](N)(c3ccc(F)cc3)C(=O)N12
IC50 [1]: > 10 µM

N#C[C@@H]1CS[C@H]2CC[C@H](N)C(=O)N12
IC50 [2]: > 1.6 µM

N#C[C@@H]1CS[C@H]2C[C@](N)(CC3CCCCC3)C(=O)N12
IC50 [1]: > 10 µM

N#C[C@@H]1CS[C@H]2C[C@](N)(C3CCCC3)C(=O)N12
IC50 [1]: > 10 µM

CC(C)C[C@@]1(N)C[C@@H]2SC[C@@H](C#N)N2C1=O
IC50 [1]: > 10 µM

N#C[C@@H]1CS[C@H]2C[C@](N)(C3CCCCC3)C(=O)N12
IC50 [1]: > 10 µM
